Data set [1] can be described thus: Stability in human serum assessed as half life by LC-MS analysis. Format: ADME, cell-free. A digest of the protocol:
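1 mM peptide stocks in water were mixed 1:1 (v/v) with human serum. Aliquots were taken at set times and digestion was stopped by acetonitrile precipitation. Serum proteins were removed by centrifugation, and intact peptide and fragments in the supernatant were analysed by LC–MS. Half-life values are the mean of three independent studies.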

A short description of data set [2]: Retention time of the compound by HPLC analysis. Format: physicochemical. The method, boiled down: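 Analytical RP-HPLC on a C18 column (4.6 × 50 mm, 3 μm) with a linear gradient of 0–60% acetonitrile (0.036% TFA) into water (0.045% TFA) over 15 min. Flow was 1 mL/min with UV detection at 220 nm.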
Data set [3] relates to Pseudomonas sp. Put plainly: Antimicrobial activity against Pseudomonas sp assessed as bacterial growth inhibition incubated in presence of serum for 24 hrs. It counts as functional. The method, boiled down: (§1)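 Broth microdilution in polypropylene plates in Mueller-Hinton medium, inoculum 5 × 10^5 CFU/mL, 37 °C for 24 h. […] MIC is the lowest peptide concentration with no growth. Values are the mean of three independent studies.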

Data set [4] deals with Salmonella enterica. As to the kind of experiment: Antimicrobial activity against Salmonella enterica assessed as bacterial growth inhibition incubated in presence of serum for 24 hrs. Format: functional. A digest of the protocol:
as §1

The test system of data set [5] is Shigella flexneri. As to the kind of experiment: Antimicrobial activity against Shigella flexneri assessed as bacterial growth inhibition incubated in presence of serum for 24 hrs. It counts as functional. A digest of the protocol:
as §1

A short description of data set [6]: Hemolytic activity in horse RBC assessed as hemolysis at 250 uM relative to control. It counts as ADME, tissue-based, Equus caballus. To be noted: erythrocyte. A digest of the protocol: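 Horse erythrocytes were diluted 10-fold in PBS and washed by three spins at 800g. They were incubated with peptides for 4 h at 37 °C, and supernatant absorbance was read at 540 nm. Percent hemolysis is relative to total lysis with 1% Triton X-100. Values are the mean of three independent studies.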

The test system of data set [7] is MRC5. Put plainly: Cytotoxicity against human MRC5 cells assessed as cell growth inhibition measured after 4 hrs by MTT assay. It counts as cell-based. As to conditions: MRC5, 4 h. A digest of the protocol: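 MRC-5 fibroblasts were grown in MEMα with 10% FBS, seeded at 3 × 10^4 cells/well and left overnight to adhere. Cells were exposed to two-fold peptide serial dilutions for 4 h, then given medium with MTT at 0.4 mg/mL for 150 min. Formazan was dissolved in DMSO and read at 600 nm. Values are the mean of three independent studies.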

Data set [8] relates to Escherichia coli. As to the kind of experiment: Antimicrobial activity against clinical isolate Escherichia coli 116878 assessed as bacterial growth inhibition incubated in presence of serum for 24 hrs. It counts as functional. The method, boiled down:
as §1

Data set [9] has as its system Escherichia coli. As to the kind of experiment: Antimicrobial activity against clinical isolate Escherichia coli cf073 assessed as bacterial growth inhibition incubated in presence of serum for 24 hrs. It counts as functional. A digest of the protocol:
as §1

The subject of data set [10] is Pseudomonas aeruginosa. As to the kind of experiment: Antimicrobial activity against clinical isolate Pseudomonas aeruginosa 827651 assessed as bacterial growth inhibition incubated in presence of serum for 24 hrs. Format: functional. The method, boiled down: as §1
The test system of data set [11] is Pseudomonas aeruginosa. As to the kind of experiment: Antimicrobial activity against clinical isolate Pseudomonas aeruginosa 827632 assessed as bacterial growth inhibition incubated in presence of serum for 24 hrs. It counts as functional. The method, boiled down:
as §1

The subject of data set [12] is Salmonella typhimurium. Put plainly: Antimicrobial activity against clinical isolate Salmonella typhimurium 324 assessed as bacterial growth inhibition incubated in presence of serum for 24 hrs. It counts as functional, Salmonella enterica subsp. enterica serovar Typhimurium. As to conditions: Salmonella enterica. A digest of the protocol:
as §1

Data set [13] has as its system Salmonella typhimurium. Put plainly: Antimicrobial activity against clinical isolate Salmonella typhimurium 365 assessed as bacterial growth inhibition incubated in presence of serum for 24 hrs. To be noted: Salmonella enterica. Format: functional, Salmonella enterica subsp. enterica serovar Typhimurium. The method, boiled down:
as §1

Data set [14] has as its system Acinetobacter baumannii. As to the kind of experiment: Antimicrobial activity against clinical isolate Acinetobacter baumannii 3862 assessed as bacterial growth inhibition incubated in presence of serum for 24 hrs. Format: functional. The method, boiled down: as §1
Data set [15] deals with Acinetobacter baumannii. As to the kind of experiment: Antimicrobial activity against clinical isolate Acinetobacter baumannii 3878 assessed as bacterial growth inhibition incubated in presence of serum for 24 hrs. It counts as functional. A digest of the protocol:
as §1

The test system of data set [16] is Acinetobacter baumannii. Put plainly: Antimicrobial activity against clinical isolate Acinetobacter baumannii 3879 assessed as bacterial growth inhibition incubated in presence of serum for 24 hrs. It counts as functional. The method, boiled down:
as §1

The test system of data set [17] is Acinetobacter baumannii. Put plainly: Antimicrobial activity against clinical isolate Acinetobacter baumannii 3880 assessed as bacterial growth inhibition incubated in presence of serum for 24 hrs. Format: functional. A digest of the protocol:
as §1

In data set [18] the test system is Cell membrane. Put plainly: Induction of membrane depolarization in Escherichia coli at 0.4 uM incubated 20 to 30 mins under dark by Eclipse fluorescence spectrometry. Format: subcellular. To be noted: time 20-30 min. A digest of the protocol: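 Exponential-phase E. coli (OD 0.2–0.4) was washed in 5 mM HEPES, 20 mM glucose, 100 mM KCl, pH 7.2, and resuspended to OD 0.05. DiSC3(5) was added at 0.4 μM final and equilibrated in the dark for 20–30 min to a stable baseline. Peptide was then added and dye release was followed by fluorescence at ex 625 nm / em 666 nm.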

The subject of data set [19] is Cell membrane. As to the kind of experiment: Induction of membrane damage in Escherichia coli assessed as loss of membrane integrity by measuring blebs at 10 uM incubated for 2 hrs by Electron scanning microscopy. Format: subcellular. A digest of the protocol: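 E. coli was grown in LB at 37 °C to OD600 0.4 and exposed to 10 μM peptide for 2 h at room temperature. Cells were collected on 0.1 μm filters, fixed in 2.5% glutaraldehyde in cacodylate buffer pH 7.4 and post-fixed in 1% OsO4. Samples were dehydrated in ethanol, coated with gold–palladium and imaged at 15 kV.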

Data set [20] concerns Escherichia coli. As to the kind of experiment: Antimicrobial activity against Escherichia coli assessed as bacterial growth inhibition incubated for 24 hrs.
The subject of data set [21] is Acinetobacter baumannii. Put plainly: Antimicrobial activity against Acinetobacter baumannii assessed as bacterial growth inhibition incubated for 24 hrs.

Values after ≈ are worked out from the molar mass of the structure shown. Active and inactive are the calls of the source. No cut-off for these calls is given here.

For the compound `CC[C@H](C)[C@H](NC(=O)[C@H](C)NC(=O)[C@H](CCCN)NC(=O)[C@H](CCSC)NC(=O)[C@H](C)NC(=O)[C@@H](NC(=O)[C@@H](NC(=O)[C@H](CCCN)NC(=O)[C@@H]1CCCN1C(=O)[C@H](CO)NC(=O)[C@@H](NC(=O)[C@H](Cc1c[nH]cn1)NC(=O)[C@H](CCC(N)=O)NC(=O)[C@@H](NC(=O)[C@H](C)NC(=O)[C@H](Cc1ccccc1)NC(=O)[C@H](Cc1c[nH]c2ccccc12)NC(=O)[C@H](CCC(N)=O)NC(=O)[C@H](C)NC(=O)[C@H](CCCN)NC(=O)[C@@H](NC(=O)[C@H](Cc1ccccc1)NC(=O)[C@H]1CCCN1C(=O)[C@@H](N)CCCN)[C@@H](C)O)[C@@H](C)CC)[C@@H](C)CC)[C@@H](C)O)[C@@H](C)CC)C(=O)N[C@@H](CC(N)=O)C(=O)N[C@@H](CC(N)=O)C(=O)N[C@@H](Cc1ccc(O)cc1)C(=O)N[C@@H](CCCN)C(=O)N[C@@H](Cc1c[nH]c2ccccc12)C(=O)N[C@@H](CCCN)C(=O)O`, the half-life (usually how long it takes for the measured level to halve) in data set [1] is greater than 480 min. In addition, the Retention_time in data set [2] is recorded as 10.9 min. The MIC – broadly, the lowest concentration that inhibits growth of the organism – in [3] was 1.56 µM; in [4] it was 50 µM; in [5] it was 50 µM; in [8], 25 µM; in data set [9], 6.25 µM; in [10] it was 25 µM. Further, the MIC was greater than 100 µM in data set [11]; 25 µM in data set [12]; 25 µM in data set [13]; 1.56 µM in data set [14]; 0.78 µM in data set [15]; 3.13 µM in data set [16]. Moreover, the minimal inhibitory concentration (MIC) in [17] came out at 12.5 µM; in [20] it was 3.13 µM (≈ 11 µg/mL); in data set [21], 12.5 µM (≈ 43.8 µg/mL). Besides, in data set [6], the Activity was 1.1%. For the same compound, the IC50 – broadly, the concentration that inhibits the measured activity by half – in [7] stood at 230 µM. The outcome in data set [18] and in data set [19] was Active.
For H-RPFTRAQWFAIQHISPRTIAMRAINNYRWR-OH, in data set [1], the half-life came to 12.3 min. Also, the Retention_time in data set [2] stood at 8.9 min. For the same compound, the MIC in data set [3] was determined as 1.56 µM; in data set [4] it was 12.5 µM; in data set [5] it was 3.13 µM; in data set [8], 6.25 µM; in data set [9] it was 3.13 µM; in [10], 25 µM. Moreover, the MIC amounted to 12.5 µM in data set [11]; 6.25 µM in data set [12]; 6.25 µM in data set [13]; 0.78 µM in data set [14]; 1.56 µM in data set [15]; 1.56 µM in [16]. Moreover, the MIC in data set [17], in data set [20] and in data set [21] was 1.56 µM in each case. In addition, the Activity in data set [6] was 44%. For the same compound, in data set [7], the half-maximal inhibitory concentration (IC50) amounted to 23 µM. For the same compound, the result in data set [18] and in data set [19] was Active.
